For four compounds, MIC results are on record in ChEMBL document CHEMBL1141283, “Benzaldehyde derivatives from Sarcodontia crocea” (2007).

Values after ≈ are worked out from the molar mass of the structure shown.

What all share (assay type): functional
One assay relates to Pseudomonas syringae. Put plainly: Antibacterial activity against Pseudomonas syringae IMI347448 by microdilution method. An outline of the steps: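 Two-fold broth microdilution MIC, four replicates per concentration per strain, over 1.56 to 800 µg/mL. Chloramphenicol served as the antibacterial positive control across the same concentration range.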
The test system of the next assay is Plenodomus lingam. As to the kind of experiment: Antifungal activity against Leptosphaeria maculans IMI266355 by microdilution method. An outline of the steps: (§1)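 Broth microdilution with two-fold (×2) dilution series of compounds from 1.56 to 800 µg/mL, four replicates per concentration per test strain; MIC taken as the lowest concentration inhibiting growth. Nystatin (fungi) and chloramphenicol (bacteria) were run as positive controls over the same concentration range.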
For orientation: Dilution methods test growth across graded concentrations, often in twofold steps.

The test system of a further assay is Eurotium amstelodami. As to the kind of experiment: Antifungal activity against Eurotium amstelodami FC1021 by microdilution method. Particulars: Aspergillus amstelodami. Put shortly:
as §1

The next assay has as its system Botrytis cinerea. As to the kind of experiment: Antifungal activity against Botrytis cinerea IMI160282 by microdilution method. An outline of the steps:
as §1

In a further assay the test system is Cladosporium herbarum. As to the kind of experiment: Antifungal activity against Cladosporium herbarum IMI300461 by microdilution method. Put shortly:
as §1

The test system of a further assay is Bacillus subtilis. Put plainly: Antibacterial activity against Bacillus subtilis IMI347329 by microdilution method. Put shortly: as §1

For orientation: MIC means the smallest concentration in the dilution series that meets the test's criterion for growth inhibition. `O=Cc1ccc(C2COC(=O)C2)cc1` (stereo not drawn): the MIC is 400 µg/mL (≈ 2100 µM) in the assay on Pseudomonas syringae; 400 µg/mL (≈ 2100 µM) in the assay with Plenodomus lingam; 200 µg/mL (≈ 1050 µM) in the assay with Eurotium amstelodami; 200 µg/mL (≈ 1050 µM) in the assay on Botrytis cinerea; 400 µg/mL (≈ 2100 µM) against Cladosporium herbarum; above 800 µg/mL in the assay on Bacillus subtilis.
`O=Cc1ccc(-c2ccoc2)cc1`: the MIC came to 200 µg/mL (≈ 1160 µM) in the assay on Pseudomonas syringae; 200 µg/mL (≈ 1160 µM) in the assay on Plenodomus lingam; 100 µg/mL (≈ 581 µM) in the assay on Eurotium amstelodami; 200 µg/mL (≈ 1160 µM) in the assay on Botrytis cinerea; 200 µg/mL (≈ 1160 µM) against Cladosporium herbarum; 800 µg/mL (≈ 4650 µM) with Bacillus subtilis.
Regarding `O=C(N[C@H](CO)[C@H](O)c1ccc([N+](=O)[O-])cc1)C(Cl)Cl` [CHLORAMPHENICOL], the MIC came to 3.13 µg/mL (≈ 9.69 µM) in the assay with Pseudomonas syringae and 6.25 µg/mL (≈ 19.3 µM) against Bacillus subtilis.
As to NYSTATIN, the MIC stood at 100 µg/mL against Plenodomus lingam, 50 µg/mL in the assay with Eurotium amstelodami, 50 µg/mL with Botrytis cinerea and 25 µg/mL against Cladosporium herbarum.
